Data set [1] relates to Bovine viral diarrhea virus 1. In words: Antiviral activity against BVDV infected in MDBK cells assessed as protection against virus-induced cytopathogenicity after 4 days by MTT assay. It is filed as functional, organism-based. Conditions: Bovine viral diarrhea virus isolates and strains, 96 h. The gist of the method: (§1)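 MDBK (BVDV) or BHK-21 (YFV) cells were seeded at 3 × 10^4 or 5 × 10^4 cells/well respectively and grown overnight to confluent monolayers at 37 °C in 5% CO2. Monolayers were infected at m.o.i. 0.01 in serum-free medium. After 1 h, MEM Earle's with 1% FCS was added, with or without serial compound dilutions. After 3–4 days at 37 °C, viability was read by MTT. EC50 was taken as 50% protection from virus-induced cytopathogenicity.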
In general terms: Protection from cytopathic effect is a common read-out in antiviral testing.

Another data set concerns Vaccinia virus. In words: Antiviral activity against VV infected in Vero76 cells assessed as reduction in virus plaque formation after 4 days by MTT assay. Conditions: Orthopoxvirus vaccinia; Vero 76. It is filed as functional, organism-based. For orientation: Formazan colour is commonly taken as a measure of viable cells.
The next data set has as its system Yellow fever virus. In words: Antiviral activity against YFV infected in BHK21 cells assessed as protection against virus-induced cytopathogenicity after 4 days by MTT assay. In kind it is functional, organism-based. The settings on record: BHK-21, 96 h. Put shortly: as §1
The nature of data set [2]: Cytotoxicity against mock-infected african green monkey Vero76 cells assessed as reduction in cell viability after 96 hrs by MTT assay. Conditions: chlorocebus sabaeus. In kind it is cell-based, Vero.
A further data set deals with Coxsackievirus B2. In words: Antiviral activity against CVB2 infected in Vero76 cells assessed as reduction in virus plaque formation after 4 days by MTT assay. The settings on record: Enterovirus B, Vero 76, 96 h. It is filed as functional, organism-based.
Data set [3] has as its system Human immunodeficiency virus 1. In words: Antiviral activity against HIV1 infected in MT4 cells assessed as virus-induced cytopathogenicity after 4 days. In kind it is functional, organism-based.
Data set [4] is described as follows: Cytotoxicity against mock-infected BHK cells assessed as reduction in cell viability after 96 hrs by MTT assay. It is filed as cell-based, Mesocricetus auratus. Conditions: hamster. Put shortly:
(§2)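 Cytotoxicity run in parallel with the antiviral assays. MDBK seeded at 6 × 10^5 and BHK at 1 × 10^6 cells/mL in maintenance medium with or without serial compound dilutions. Incubated 48–96 h at 37 °C, 5% CO2, then viability read by MTT. CC50 is the concentration reducing mock-infected cell viability by 50%.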

The test system of data set [5] is Respiratory syncytial virus. In words: Antiviral activity against RSV infected in Vero76 cells assessed as reduction in virus plaque formation after 4 days by MTT assay. In kind it is functional, organism-based. Conditions: human respiratory syncytial virus, Vero 76, 96 h.
Data set [6] is described as follows: Cytotoxicity against mock-infected human MT4 cells assessed as reduction in cell viability after 96 hrs by MTT assay. In kind it is cell-based. Put shortly:
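Exponentially growing MT-4 cells seeded at 1 × 10^5 cells/mL in RPMI-1640 with 10% FCS, penicillin and streptomycin, with or without serial compound dilutions. Incubated at 37 °C, 5% CO2; viability read by MTT after 96 h. CC50 is the concentration reducing mock-infected cell viability by 50%.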

The subject of a further data set is Poliovirus 1. In words: Antiviral activity against Sb1 virus infected in Vero76 cells assessed as reduction in virus plaque formation after 4 days by MTT assay. In kind it is functional, organism-based. The settings on record: Enterovirus C, Sabin, Vero 76, 96 h.
Data set [7] in a line: Cytotoxicity against mock-infected MDBK cells assessed as reduction in cell viability after 96 hrs by MTT assay. In kind it is cell-based, Bos taurus. The settings on record: cattle. Put shortly: as §2
The subject of data set [8] is Vesicular stomatitis virus. In words: Antiviral activity against VSV infected in Vero76 cells assessed as reduction in virus plaque formation after 4 days by MTT assay. In kind it is functional, organism-based. Conditions: Vero 76.

The values that follow come from ChEMBL document CHEMBL1144182, “Antimicrobial and cytotoxic arylazoenamines. Part III: antiviral activity of selected classes of arylazoenamines” (Bioorg Med Chem, 2008).

Active and inactive are the calls of the source. No rule for the calls is given here.

The EC50 is the midpoint of the concentration-response curve. One may read the CC50 as the concentration that lowers cell viability or growth by half. On to `CN1CCC/C1=C\N=N\c1cccc(Br)c1`, for which the EC50 in data set [1] was 9 µM; with Yellow fever virus, 7 µM; in the data set on Coxsackievirus B2 it was 16 µM; in [5], greater than 80 µM; in the data set on Poliovirus 1, greater than 80 µM. Moreover, the result (in the data set with Vaccinia virus; in data set [3]; in data set [8]) was inactive. Moreover, the 50% cytotoxic concentration (CC50) at 96 h in data set [2] was 80 µM; in data set [4], 41 µM; in data set [6], 55 µM; in [7], 52 µM.
Turning to `c1ccc2c(/N=N\C3=C4CCCCN4CCC3)cccc2c1`, the EC50 in data set [1] was 6 µM; in the data set on Yellow fever virus, greater than 20 µM; with Coxsackievirus B2, greater than 90 µM; in data set [5] it was greater than 90 µM; with Poliovirus 1 it was greater than 90 µM. The result (with Vaccinia virus; in data set [3]; in data set [8]) was inactive. Further, the CC50 at 96 h was 90 µM in data set [2], 20 µM in [4], 12 µM in data set [6] and greater than 100 µM in data set [7].
On to `Clc1cccc(N2CCN(/C=C/N=N/c3ccccc3)CC2)c1`, for which the concentration for a half-maximal effect (EC50) in [1] was greater than 7 µM; with Yellow fever virus, 10 µM; in the data set with Coxsackievirus B2, greater than 11 µM; in data set [5], 5 µM; in the data set with Poliovirus 1, greater than 11 µM. In addition, the outcome (in the data set with Vaccinia virus; in [3]; in [8]) was inactive. For the same compound, the half-maximal cytotoxic concentration (CC50) at 96 h in data set [2] was found to be 11 µM; in data set [4] it was 47 µM; in data set [6], 19 µM; in [7] it was 7 µM.
For `C(=C\N1CCN(c2ccccn2)CC1)/N=N/c1ccccc1`, the EC50 was greater than 100 µM in data set [1]; greater than 75 µM in the data set with Yellow fever virus; 6 µM with Coxsackievirus B2; 7 µM in data set [5]; greater than 22 µM with Poliovirus 1. The result (with Vaccinia virus; in data set [3]; in data set [8]) was inactive. Besides, the CC50 at 96 h in [2] was 22 µM; in [4], 75 µM; in data set [6], 19 µM; in [7] it was no less than 100 µM.
Consider `Clc1ccc(/N=N\C2=C3CCCN3CCC2)cc1`, for which the EC50 is greater than 30 µM in [1]; greater than 34 µM in the data set on Yellow fever virus; 10 µM in the data set on Coxsackievirus B2; greater than 75 µM in [5]; 20 µM in the data set with Poliovirus 1. In addition, the outcome (with Vaccinia virus; in [3]; in data set [8]) was inactive. Moreover, the CC50 at 96 h in data set [2] is 75 µM; in data set [4], 34 µM; in data set [6], greater than 100 µM; in [7], 30 µM.
As to `CN1C=C(/N=N/c2cccc(C(F)(F)F)c2)CCC1`, the EC50 is 90 µM in data set [1]; greater than 100 µM in the data set with Yellow fever virus; greater than 100 µM in the data set on Coxsackievirus B2; greater than 100 µM in data set [5]; greater than 100 µM in the data set with Poliovirus 1. Besides, the result (in the data set with Vaccinia virus; in data set [3]; in data set [8]) was inactive. In addition, the CC50 at 96 h in data set [2], in data set [4], in [6] and in data set [7] was greater than 100 µM in each case.
As for `FC(F)(F)c1cc(/N=N\C2=C3CCCCN3CCC2)ccc1Cl`, the EC50 in [1] was greater than 35 µM; in the data set on Yellow fever virus it was greater than 41 µM; in the data set on Coxsackievirus B2 it was 64 µM; in data set [5] it was greater than 100 µM; in the data set with Poliovirus 1 it was greater than 100 µM. Besides, the outcome (in the data set with Vaccinia virus; in data set [3]; in [8]) was inactive. Further, the CC50 at 96 h in data set [2] is greater than 100 µM; in data set [4] it was 41 µM; in data set [6], 19 µM; in data set [7] it was 35 µM.
Turning to `CN1CCC/C1=C\N=N\c1ccccc1`, the EC50 is 10 µM in data set [1]; greater than 100 µM in the data set on Yellow fever virus; 19 µM in the data set on Coxsackievirus B2; 20 µM in [5]; greater than 82 µM in the data set on Poliovirus 1. Besides, the result (in the data set on Vaccinia virus; in data set [3]; in data set [8]) was inactive. Moreover, the CC50 at 96 h was 82 µM in data set [2], greater than 100 µM in data set [4], greater than 100 µM in [6] and greater than 100 µM in data set [7].
Consider `Fc1ccc(/N=N\C2=C3CCCCN3CCC2)cc1C(F)(F)F`, for which the EC50 in data set [1] is greater than 100 µM; in the data set with Yellow fever virus, greater than 60 µM; with Coxsackievirus B2, 45 µM; in [5], greater than 100 µM; with Poliovirus 1 it was greater than 100 µM. In addition, the outcome (in the data set on Vaccinia virus; in data set [3]; in [8]) was inactive. Further, the half-maximal cytotoxic concentration (CC50) at 96 h in data set [2] was greater than 100 µM; in [4], 60 µM; in data set [6] it was 3 µM; in data set [7] it was greater than 100 µM.
Turning to `CN1CCC/C1=C\N=N\c1ccc(Br)c(C(F)(F)F)c1`, the EC50 in data set [1] was 46 µM; in the data set with Yellow fever virus, greater than 100 µM; in the data set on Coxsackievirus B2, 100 µM; in data set [5], greater than 100 µM; in the data set on Poliovirus 1, 60 µM. The result (with Vaccinia virus; in data set [3]; in data set [8]) was inactive. The CC50 at 96 h was no less than 100 µM in data set [2], greater than 100 µM in data set [4], 24 µM in data set [6] and greater than 100 µM in data set [7].
As for `CN1CCC/C1=C\N=N\c1cc(C(F)(F)F)cc(C(F)(F)F)c1`, the EC50 is greater than 36 µM in data set [1]; greater than 48 µM in the data set on Yellow fever virus; greater than 93 µM in the data set on Coxsackievirus B2; greater than 93 µM in data set [5]; greater than 93 µM with Poliovirus 1. Moreover, the result (with Vaccinia virus; in [3]; in data set [8]) was inactive. The CC50 at 96 h was determined as 93 µM in data set [2], 48 µM in data set [4], 2 µM in data set [6] and 36 µM in data set [7].
`CN1C=C(/N=N/c2c(F)c(F)c(F)c(F)c2F)CCC1`: the EC50 (in data set [1]; in the data set with Yellow fever virus; in the data set with Coxsackievirus B2; in data set [5]; in the data set with Poliovirus 1) was greater than 100 µM in each case. In addition, the result (with Vaccinia virus; in [3]; in data set [8]) was inactive. In addition, the cytotoxic concentration (CC50) at 96 h in data set [2], in data set [4], in data set [6] and in [7] was greater than 100 µM each time.
Consider `CN1C=C(/N=N/c2ccccc2)CCC1`, for which the EC50 was greater than 100 µM in data set [1]; greater than 100 µM in the data set with Yellow fever virus; greater than 100 µM with Coxsackievirus B2; 75 µM in [5]; greater than 100 µM with Poliovirus 1. For the same compound, the outcome (with Vaccinia virus; in data set [3]; in data set [8]) was inactive. The CC50 at 96 h in [2] is no less than 100 µM; in data set [4], greater than 100 µM; in data set [6], greater than 100 µM; in data set [7], greater than 100 µM.
